Measurements: the EternaBench riboswitch data

Test system: MS2 coat protein
Experiment: apparent Kd, MS2 coat protein; higher = weaker binding; RNA-MaP array; FMN 200 µM where present
In short: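 Apparent Kd: the median of filtered binding-curve fits from single clusters. Designs were transcribed on Illumina sequencing-chip clusters by stalled E. coli RNA polymerase and titrated with SNAP-549-labelled MS2 coat protein from 0.7 or 1.5 nM, doubling to 3 µM, in 100 mM Tris-HCl pH 7.5, 80 mM KCl, 4 mM MgCl2, BSA, DTT, yeast tRNA and Tween-20. Each series ran without and then with constant ligand, and green signal was normalised to red-channel RNA signal and control-cluster median Fmax.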

[1] = designed as: ON switch for flavin mononucleotide, no ligand
[2] = ligand present: flavin mononucleotide, designed as: ON switch for flavin mononucleotide
[3] = designed as: OFF switch for flavin mononucleotide, no ligand
[4] = ligand present: flavin mononucleotide, designed as: OFF switch for flavin mononucleotide

Sequence: AAAAAACAUGAGGAUCACCCAUGUCAAAAGACAUGAGGAUAUGUACAGACUUCGGUCUGUACAGAAGGCAUGUCUU
- apparent Kd [1]: 25.7 nM
- apparent Kd [2]: 18.4 nM

Sequence: CGGCGUUGUCGAGAGGAUAUGCGGUGAUGGACAUGAGGAUCACCCAUGUUAGCGAUAGCAUUACGGUAGAAGGCUCUACAGCUGC
- apparent Kd [1]: 65 nM
- apparent Kd [2]: 17 nM

Sequence: UCCAUCGUAUGAGGAUAUGGAACUGAAACAGUUCCAGAAGGCAUGUCAAUAGACAUGAGGAUCACCCAUGUAUUAUCGAUGGAA
- apparent Kd [1]: 429 nM
- apparent Kd [2]: 42.9 nM

Sequence: AGGAGGUUAGGAUAUGCUGCUCGUCACUUGCGUGAUGAGUAGCAGAAGGGACAUGAGGAUCACCCAUGUAAAGA
- apparent Kd [3]: 43.1 nM
- apparent Kd [4]: 27.7 nM

Sequence: UCGCUGUCAGGAUAUCUUAUAUAGAACAUGAGGAUCACCCAUGUUCAUGUAUUCUGUGAGAGAGAAGGGACUCCUU
- apparent Kd [3]: 15 nM
- apparent Kd [4]: 17.4 nM

Sequence: UUGGCGCGAUCCUUGGUCUCACAUGAGGAUCACCCAUGUAGAGAGGAUAUGCAUAGGGCCCAAUGGCAGAAGGCUCUACAUGAG
- apparent Kd [3]: 67.1 nM
- apparent Kd [4]: 71.2 nM

Sequence: CAACUGUGAGGAUAUGGUGAGUAGUGCCUGAGCGCUGCUCACCAGAAGGCACAUGAGGAUCACCCAUGUAUGAC
- apparent Kd [3]: 46 nM
- apparent Kd [4]: 164 nM

Sequence: GGUGGCGUGAUAACGCUAGAUAUAACAUGAGGAUCACCCAUGUAGGAUAUCCCGCCGAGAGGGCGGGAGAAGGACAACCAAUGG
- apparent Kd [3]: 40.9 nM
- apparent Kd [4]: 34 nM

Sequence: GGUGUAGGAGGAUAUACAUGAGGAUCACCCAUGUGGCCACGUUGUAAGAUGACAUUAUGUAGAAGGCUUAGUGG
- apparent Kd [3]: 90.4 nM
- apparent Kd [4]: 89.8 nM

Sequence: AGAAACUACGAGAAGGACAUGUGGUCCUUCAAUUACAUGAGGAUCACCCAUGUAGGAUAUCGUAGUUUCAGGAUCGUGAGAUCA
- apparent Kd [3]: 12.7 nM
- apparent Kd [4]: 3.81 nM

Sequence: GGGCUGUCAGGAUAUGGGCUCGGGCUCGAAAGGGCUCGGGCUCAGAAGGGACAUGAGGAUCACCCAUGUGGCCC
- apparent Kd [3]: 35.7 nM
- apparent Kd [4]: 32.8 nM

Sequence: ACAACCAGAGGAUAUGCGCAUAGAUCAGACUUUGUUUCUGAACAUGAGGAUCACCCAUGUAGAAGGCUGUAACA
- apparent Kd [3]: 34.9 nM
- apparent Kd [4]: 33.9 nM

Sequence: AGUUAGAUAGCGAUAUGAUCGAGAGAUCAUGUCGCUAAGUUUAGAAGGACAUGAGGAUCACCCAUGUAGGAUAUGGGAGUAGAA
- apparent Kd [1]: 149 nM
- apparent Kd [2]: 53.9 nM

Sequence: GGUGCGUAUGUGAGGAUAUGCUGGUCCUUGGCUCGGCAGAAGGCACAUGAGGAUCACCCAUGUGGUGUCGUACA
- apparent Kd [3]: 112 nM
- apparent Kd [4]: 50.9 nM

Sequence: GCAUUUUAUGCAGGAUAUUGACUUUGGAUUAAACAAGAAGGGCAUAACAUGAGGAUCACCCAUGUUAUAUAGGUAUAUAUGUUC
- apparent Kd [3]: 7.45 nM
- apparent Kd [4]: 9.62 nM

Sequence: AUCAGCUCGUCAGGAUAUACGUCACUGCGUCAGCAGUGUGGUAAGAUCACAUGAGGAUCACCCAUGUAGAAGGGACCAGCUGAU
- apparent Kd [3]: 13.4 nM
- apparent Kd [4]: 229 nM

Sequence: CUGAUGUAAGGAUAUGUGUAGAAAUCAAAUCGGAUAUUCUAACAGAAGGUACAUGAGGAUCACCCAUGUGAGAA
- apparent Kd [3]: 39.7 nM
- apparent Kd [4]: 71.2 nM

Sequence: CAUGUCCUCACAGGAUAUGCUGGACUUUGUCCAGCAGAAGGGUGAACAUGAGGAUCACCCAUGUAAUGGACAUGUAUAUUUAAU
- apparent Kd [1]: 801 nM
- apparent Kd [2]: 50.9 nM

Sequence: UAUAUAUAGUAAGGAUAUGUAUUAAUUUUAUUAACAGAAGGUACUGACAUGAGGAUCACCCAUGUUUUAGUGUGGGCAUGUAGA
- apparent Kd [3]: 84.2 nM
- apparent Kd [4]: 149 nM

Sequence: UCGCCAGGUACAGGAUAUGUGGAUCAGUCAAGUAAUUUGCUGAACAUGAGGAUCACCCAUGUAUCACAGAAGGGUGCCUCAAAA
- apparent Kd [1]: 173 nM
- apparent Kd [2]: 8.41 nM

Sequence: CCUUAGUAAGGAUAUCAGCUUAUAGAGUUGGUAAUGAGAGCUGAGAAGGUACAUGAGGAUCACCCAUGUUAGUU
- apparent Kd [3]: 21.1 nM
- apparent Kd [4]: 35.1 nM

Sequence: CAUGAUCAUGUAGGAUAUAUACUGGAAUACAGUAUAGAAGGACAUGAGGAUCACCCAUGUUAUGUGCCUCCAAGUAAGAUCAUG
- apparent Kd [3]: 18.5 nM
- apparent Kd [4]: 24.7 nM

Sequence: AACUCGUCAGGAUAUGCGCGCAGUUACUACGCUUCGCAAUUGCAGAAGGGACAUGAGGAUCACCCAUGUAGGUC
- apparent Kd [3]: 46.9 nM
- apparent Kd [4]: 48 nM
